Data set [1] in a line: Inhibition of chymotrypsin-like activity of 20S proteasome in lymphoblastoid cells after 30 mins. In kind it is cell-based, Homo sapiens. The procedure, abridged:
(§1)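 Proteasome partially purified from lymphoblastoid cell lines, then affinity-purified (anti-α-subunit mAb) and dialyzed against 25 mM Tris-HCl pH 7.5; protein by BCA. Enzyme untreated or pretreated with 0.001–10 test compound, then incubated with subsite-specific fluorogenic substrate 30 min at 37 °C in activity buffer; fluorescence ex 360/em 465 nm. IC50 from fit of percent control vs concentration, Y=100/(1+(X/IC50))^A.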

Data set [2] is described as follows: Inhibition of peptidylglutamyl-peptide hydrolyzing-like activity of 20S proteasome in lymphoblastoid cells after 30 mins. In kind it is cell-based, Homo sapiens. In outline: as §1
For a further data set, the species on record is Homo sapiens. Briefly: Stability in human plasma after 6 hrs.
A short description of data set [3]: Inhibition of trypsin-like activity of 20S proteasome in lymphoblastoid cells after 30 mins. In kind it is cell-based, Homo sapiens. The procedure, abridged:
as §1

As to `CCOC(=O)/C=C/[C@H](CC(C)C)NC(=O)[C@H](CO)NC(=O)[C@@H](NC(=O)c1cccc(O)c1C)C(C)C`, the IC50 in data set [1] was over 10 µM; in data set [2], over 10 µM; in data set [3], 0.033 µM. Further, the half-life in the data set listed under Homo sapiens was over 6 h.

In the case of `CCOC(=O)/C=C/[C@H](CCC(N)=O)NC(=O)[C@@H]1Cc2ccccc2CN1C(=O)[C@@H](NC(=O)c1cccc(O)c1C)C(C)C`, the IC50 in data set [1] was over 10 µM; in data set [2] it was over 10 µM; in data set [3] it was 2.34 µM. In addition, the half-life in the data set filed under Homo sapiens is over 6 h.

As to `CCOC(=O)/C=C/[C@H](CC(C)C)NC(=O)[C@@H]1Cc2ccccc2CN1C(=O)[C@H](CC(C)C)NC(=O)c1cccc(O)c1C`, the IC50 in data set [1], in data set [2] and in data set [3] was over 10 µM in each case. In the data set filed under Homo sapiens, this compound returned a half-life of over 6 h.

Turning to `CCOC(=O)/C=C/[C@H](CCC(N)=O)NC(=O)[C@H](CC(C)C)NC(=O)[C@H](CC(C)C)NC(=O)c1cccc(O)c1C`, the IC50 in data set [1] was 8.41 µM; in data set [2], over 10 µM; in data set [3], 0.145 µM. The same compound showed a half-life in the data set listed under Homo sapiens of over 6 h.

Regarding `CCOC(=O)/C=C/[C@H](CC(C)C)NC(=O)[C@H](CO)NC(=O)[C@@H]1Cc2ccccc2CN1C(=O)c1cccc(O)c1C`, the IC50 in data set [1] is 7.36 µM; in data set [2], over 10 µM; in data set [3], 0.098 µM. Moreover, the half-life in the data set filed under Homo sapiens is over 6 h.

For `CCOC(=O)/C=C/[C@H](CC(C)C)NC(=O)[C@@H]1Cc2ccccc2CN1C(=O)[C@@H](NC(=O)c1cccc(O)c1C)C(C)C`, the IC50 is over 10 µM in data set [1], over 10 µM in data set [2] and 8.51 µM in data set [3]. In addition, the half-life in the data set filed under Homo sapiens was over 6 h.

For the compound `CCOC(=O)/C=C/[C@H](CCC(N)=O)NC(=O)[C@H](CO)NC(=O)[C@@H](NC(=O)c1cccc(O)c1C)C(C)C`, the half-inhibitory concentration (IC50) was over 10 µM in data set [1], over 10 µM in data set [2] and 0.056 µM in data set [3]. The half-life in the data set listed under Homo sapiens is over 6 h.

For the compound `CCOC(=O)/C=C/[C@H](CCC(N)=O)NC(=O)[C@H](CO)NC(=O)[C@@H]1Cc2ccccc2CN1C(=O)c1cccc(O)c1C`, the IC50 in data set [1] was over 10 µM; in data set [2] it was over 10 µM; in data set [3], 0.349 µM. Moreover, in the data set listed under Homo sapiens, the half-life is over 6 h.

In the case of `CCOC(=O)/C=C/[C@H](CCC(N)=O)NC(=O)[C@@H]1Cc2ccccc2CN1C(=O)[C@H](CC(C)C)NC(=O)c1cccc(O)c1C`, the IC50 in data set [1] is over 10 µM; in data set [2], over 10 µM; in data set [3] it was 5.89 µM. Besides, the half-life in the data set filed under Homo sapiens was over 6 h.

As for `CCOC(=O)/C=C/[C@H](CC(C)C)NC(=O)[C@H](CC(C)C)NC(=O)[C@@H]1Cc2ccccc2CN1C(=O)c1cccc(O)c1C`, the values for the concentration for half-maximal inhibition (IC50) in data set [1], in data set [2] and in data set [3] were 6.89 µM, over 10 µM and 0.157 µM, respectively. The compound also gave a half-life in the data set listed under Homo sapiens of over 6 h.

Take `CCOC(=O)/C=C/[C@H](CCC(N)=O)NC(=O)[C@H](CC(C)C)NC(=O)[C@@H]1Cc2ccccc2CN1C(=O)c1cccc(O)c1C`: the concentration for half-maximal inhibition (IC50) in data set [1] is over 10 µM; in data set [2] it was over 10 µM; in data set [3] it was 0.435 µM. The half-life in the data set filed under Homo sapiens is over 6 h.

Usually IC50 stands for the concentration that inhibits the measured activity by half. The low end stands for greater potency in that assay, the high end for weaker potency in that assay. One may read the half-life as the time in which the quantity being followed falls by half.

The values above are taken from ChEMBL document CHEMBL1147181, “Glutamine vinyl ester proteasome inhibitors selective for trypsin-like (beta2) subunit” (Eur J Med Chem, 2007).
